Results of several laboratories.
Each line is one published result; the experiments were not run side by side.
Target: Fibroblast growth factor receptor 1 (FGFR1, Homo sapiens, UniProt P11362)

O=C(Nc1c[nH]nc1C(=O)NC1CCNCC1)c1cc(F)cc(F)c1 — remaining binding (binding, competition with immobilised ligand; 1 µM): 100%
Cc1cnc(Nc2ccc(C(=O)N3CCC(N4CCCC4)CC3)cc2)nc1-c1cc2ccccc2s1 — remaining binding (binding, competition with immobilised ligand; 1 µM): 10%
C[C@@H](c1ccc(-n2cnc3c(N)ncnc32)cc1)N1CCc2nn(C)c(Cc3ccccc3)c2C1=O — remaining binding (binding, competition with immobilised ligand; 0.1 µM): 94%
CNC(=O)Nc1ccc2c(c1)CC[C@@]21OC(=O)N(CC(=O)N(Cc2ccc(F)cc2)[C@@H](C)C(F)(F)F)C1=O — remaining binding (cell-free assay, competition with immobilised ligand; 1 µM): 82%
CN(C)c1nccc(-c2cnn3ncccc23)n1 — remaining binding (binding; 1 µM): 100%
CN(C)C(=O)Cn1cc(-c2nc([C@@](C)(c3ccc(-c4cnc(N)nc4)cc3)C3CC3)no2)cn1 — remaining binding (cell-free assay, competition with immobilised ligand; 1 µM): 95%
c1cncc(-c2cccc(Nc3nccc(NC4CCCCC4)n3)c2)c1 — remaining binding (binding, competition with immobilised ligand; 10 µM): 14%
C[C@H]1CCN(c2nccc(-c3cnn4ncccc34)n2)C1 — remaining binding (binding; 1 µM): 100%
COc1cnc(Nc2cccc(S(N)(=O)=O)c2)nc1N1CCN(c2ccccc2)CC1 — remaining binding (binding, competition with immobilised ligand; 1 µM): 100%
O=C(NCCCN1CCOCC1)c1ccc(Nc2nccc(-c3cc4ccccc4s3)n2)cc1 — remaining binding (binding, competition with immobilised ligand; 1 µM): 88%
CN(C)c1nccc(-c2cnc3ncccn23)n1 — remaining binding (binding; 1 µM): 82%
C=CC(=O)N1CCC(C(=O)NCC(=O)N2CCN(c3nc(-c4cnc(N)nc4C(F)F)nc(N4CCOCC4)n3)CC2)CC1 — remaining binding (binding, competition with immobilised ligand; 1 µM): 100%
N[C@H]1CCN(c2nccc(-c3cnn4ncccc34)n2)C1 — remaining binding (binding; 1 µM): 100%
CO[C@H]1CC[C@H](CNc2ccc(S(=O)(=O)NC(=O)c3ccc(N4CCN(CC5=C(c6ccc(Cl)cc6)CC(C)(C)CC5)CC4)cc3Oc3cnc4[nH]ccc4c3)cc2[N+](=O)[O-])CC1 — remaining binding (cell-free assay, competition with immobilised ligand; 1 µM): 68%
O=C(c1ccc(Nc2ncc(Cl)c(-c3cc4ccccc4s3)n2)cc1)N1CCC(N2CCCC2)CC1 — remaining binding (binding, competition with immobilised ligand; 1 µM): 36%
Cc1cnn2ncc(-c3ccnc(N(C)C)n3)c2c1 — remaining binding (binding; 1 µM): 100%
C[C@@H]1CN(c2cc(-c3nn(C)c4ccc(OC5(C)CC5)cc34)ncn2)C[C@H](C)O1 — remaining binding (cell-free assay, competition with immobilised ligand; 1 µM): 100%
CN(C)c1ncc(F)c(-c2cnn3ncccc23)n1 — remaining binding (binding; 1 µM): 100%
COc1cccc(CNC(=O)c2nc3scc(COCc4ccc(C(=O)O)cc4)c3c(=O)[nH]2)c1 — remaining binding (cell-free assay, competition with immobilised ligand; 1 µM): 86.5%
c1cnn2ncc(-c3ccnc(N4CCC45COC5)n3)c2c1 — remaining binding (binding; 1 µM): 100%
CN(C)c1ncnc(-c2ccc3nc(Nc4cc(CN5CCN(C(=O)CC(F)(F)F)CC5)ccn4)[nH]c3c2)c1Cl — remaining binding (cell-free assay, competition with immobilised ligand; 1 µM): 100%
COc1cnc(Nc2cccc(S(N)(=O)=O)c2)nc1N1CCN(c2ccccc2)C(=O)C1 — remaining binding (binding, competition with immobilised ligand; 1 µM): 83%
